# Most compounds without a hit are left out; they make up all but 1.9% or so of the library.
# CHRM4 agonist: human M4 muscarinic receptor agonists, primary screen, CHO-K1 cells, Fluo-8 calcium fluorescence | activation, % at 3 µM | AID 624127, 2012 | CHO-K1 hM4/Gqi5; vehicle 0%, full acetylcholine response 100% | Muscarinic acetylcholine receptor M4 (Homo sapiens), P08173 | 360,000 compounds, 0.14% hits;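 active = activation above the run mean over all test wells plus 3 SD, cut at about 32% in these data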;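 also: peak over basal fluorescence ratio per well then scaled between controls; 0% = DMSO wells and 100% = acetylcholine at EC100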
# Target sequence (P08173 whole entry, looked up): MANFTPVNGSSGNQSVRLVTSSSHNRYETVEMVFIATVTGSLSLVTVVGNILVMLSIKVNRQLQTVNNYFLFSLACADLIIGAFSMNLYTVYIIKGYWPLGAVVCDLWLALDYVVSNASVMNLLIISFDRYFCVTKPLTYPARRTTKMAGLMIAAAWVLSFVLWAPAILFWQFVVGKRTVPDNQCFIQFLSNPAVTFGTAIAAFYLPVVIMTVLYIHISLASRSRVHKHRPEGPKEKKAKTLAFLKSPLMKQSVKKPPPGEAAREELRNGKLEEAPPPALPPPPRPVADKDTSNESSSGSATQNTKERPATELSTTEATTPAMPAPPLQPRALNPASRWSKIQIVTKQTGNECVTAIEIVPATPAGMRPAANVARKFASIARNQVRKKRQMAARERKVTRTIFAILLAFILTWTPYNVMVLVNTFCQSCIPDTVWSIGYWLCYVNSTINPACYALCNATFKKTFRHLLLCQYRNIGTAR
# M4 antag: human M4 muscarinic receptor antagonists, primary screen, CHO cells, Fluo-8 calcium fluorescence | Muscarinic acetylcholine receptor M4 (Homo sapiens), P08173 | CHO-hM4 cells, ACh EC80 | inhibition, % at 3 µM | 360,000 compounds, 0.73% hits | AID 624125, 2012;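 active = inhibition above its plate's cutoff, the mean inhibition of sample wells plus 3 SD, cut at about 27% in these data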;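 also: 0% = acetylcholine EC80 with DMSO and 100% = DMSO without agonist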
# CHRM5 agonist: human M5 muscarinic receptor agonists, primary screen, CHO-K1 cells, Fluo-8 calcium fluorescence; CHO-K1 hM5 cells; 0% DMSO wells, 100% maximal acetylcholine response; activation, % at 3 µM; 360,000 compounds, 0.19% hits; AID 624037, 2012;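 active = activation above the run's mean over test compounds plus 3 SD, cut at about 23% in these data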;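 also: signal is peak over basal fluorescence ratio across the kinetic read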
# M5 PAM: human M5 muscarinic receptor positive allosteric modulators, primary screen, CHO-K1 cells, Fluo-8 calcium fluorescence. CHO-K1 hM5, ACh EC20 PAM; 0% = ACh EC20, 100% = ACh EC100. AID 624038, 2012. 360,000 compounds, 0.3% hits. activation, % at 3 µM;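 active = activation above the run cutoff, the mean activation of all test compounds plus 3 SD, cut at about 18% in these data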
#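 Test system: CHO-K1 hM5 cells / Doses: single-point, 3 µM nominal / Times: Post-acetylcholine fluorescence recording 140 s / Technique: Fluo-8 calcium fluorescence / Measure: Max/basal fluorescence ratio as % of EC20–EC100 ACh window / Benchmarks: low control EC20 acetylcholine (0%), high control EC100 acetylcholine (100%) / Replicates: one well per compound, no replicates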
# M4 PAM: human M4 muscarinic receptor positive allosteric modulators, primary screen, CHO-K1 cells, Fluo-8 calcium fluorescence; Muscarinic acetylcholine receptor M4 (Homo sapiens), P08173; CHO-K1 hM4/Gqi5, ACh EC20; 0% = ACh EC20, 100% = maximal ACh; activation, % at 3 µM; 360,000 compounds, 0.4% hits;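 active = activation above its plate's cutoff, the mean activation of sample wells plus 3 SD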
# M5 antag: human M5 muscarinic receptor antagonists, primary screen, CHO cells, Fluo-8 calcium fluorescence. Muscarinic acetylcholine receptor M5 (Homo sapiens), P08912. CHO-hM5 cells, ACh EC80. inhibition, % at 3 µM. 360,000 compounds, 0.59% hits. AID 624040, 2012;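 active = inhibition above a per-plate cutoff, the mean of that plate's test compounds plus 3 SD, cut at about 27% in these data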;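 also: 0% = acetylcholine EC80 with DMSO and 100% = DMSO without agonist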
# Active calls of the source: *.
SMILES,CHRM4 agonist,M4 antag,CHRM5 agonist,M5 PAM,M4 PAM,M5 antag
N#C/C(=C\c1ccc(Sc2ccc(Cl)cc2)o1)c1nc2ccccc2[nH]1,12,12,3,-16,-8,29*
CC(=O)OCCCN(C)CC/C=C1/c2ccccc2CSc2ccccc21,3,36*,-20,-35,-53,19
COc1ccc(OCC(=O)Nc2cc(OC)ccc2N2CCCCC2)cc1,0,6,-4,-6,-2,18
COc1ccc(-c2nnc(N3CCOCC3)c3ccccc23)cc1,0,4,-2,-1,-3,5
Cc1cccc(OCc2nc(-c3ccc(-n4cccc4)cc3)no2)c1,1,-28,1,3,18*,1
O=C1NC[C@H](CCCCN2CCN(Cc3ccccc3)C(=O)C2=O)N(CCc2ccccc2)C1=O,0,-3,1,-3,-5,1
CCOC(=O)CCc1c(C)c2ccc(OC3CCCCC3=O)cc2oc1=O (centres undefined),2,34*,-1,-6,-8,13
Oc1ccc(C[C@H]2CNC(=S)N2CC2CCCN2C[C@H](Cc2ccccc2)N2C[C@H](Cc3ccc(O)cc3)N(CCc3ccccc3)C2=S)cc1 (some centres undefined),0,-9,2,-6,7,3
COc1ccc(S(=O)(=O)N2CCc3ccccc32)cc1C(=O)Nc1ccc(C(N)=O)cc1,10,4,-3,-37,-8,37*
CC(Oc1ccccc1)c1nnc(SCC(=O)NC2CC2)n1C (centres undefined),2,1,-4,-7,20*,3
CN(C)CCNc1nc2sc3c(c2c(=O)n1CCc1ccccc1)CCCCC3,19,31*,8,-19,-13,17
CCOC(=O)Nc1ccc2c(c1)N(C(=O)CCN(CC)CC)c1ccccc1S2=O (centres undefined),5,6,-5,-18,-14,23
CCN(CC)C(=O)C1=C(C)N(Cc2ccc(OC)cc2)C(=O)C(CC(=O)NC2CCCC2)C1 (centres undefined),0,-10,1,3,6,-10
Cc1csc(NC(=O)CSc2nnc(-c3ccoc3C)o2)n1,3,-17,-1,0,9,-2
Nc1ccc(CN2CCCCCC2)cc1,1,-2,-11,38*,-1,3
O=C1/C(=C/c2ccc(N3CCOCC3)o2)SC(=Nc2ccccc2)N1CCc1c[nH]c2ccccc12,6,42*,12,2,-20,13
Cc1ccc(C)c(-c2nnc(OCC(=O)Nc3cc(C)on3)c3ccccc23)c1,0,-1,2,8,16*,-5
Cn1nc(C(F)(F)F)c(-c2ccc(Br)cc2)c1NC(=O)Nc1ccc(F)cc1F,14,8,9,-20,-14,30*
Cc1cc(C)nc(Nc2nc3ccccc3o2)n1,0,-10,-3,-9,-6,15
COC(=O)NNC(=O)c1ccc(Cl)cc1Cl,0,3,1,1,-3,-2
N#C/C(=N/Nc1ccc([N+](=O)[O-])cc1)C(=N)N1CCCCC1,0,0,2,-2,-11,3
O=C(c1ccc(S(=O)(=O)N2CCc3ccccc3C2)cc1)N1CCCCC1,8,0,4,6,-1,-9
NC(=O)C1CCN(C(=O)c2cc(-c3ccc(Cl)s3)nc3ccccc23)CC1,28,-2,5,-15,-4,10
Cc1cccc(OCCCc2c(C)n[nH]c2C)c1,4,1,4,3,7,-2
CCN(Cc1ccccc1)C(=O)C1CCN(S(=O)(=O)c2ccc3c(c2)OCCO3)CC1,5,-2,37*,-3,1,1

# Source: PubChem (The Scripps Research Institute Molecular Screening Center)
